From publication PMC5060091 (ChemMedChem, 2016)
In brackets after ≈: the same amount, converted by molar mass. Where two headings read alike, the source gives them in different places.

Assays:
[1] = tested on: Candida albicans ATCC 10231; test: MIC, broth dilution, strain A; type: cell-based; details: Candida albicans
Procedure, shortened: (§1)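 Broth dilution MIC assay on the Candida panel: C. albicans strains A–G, C. glabrata (H), C. krusei (I) and C. parapsilosis (J). Test compounds were delivered in DMSO, with DMSO kept below 1% in the assay. The MIC is reported in µg/mL, with µM in parentheses. Reference antifungals (a polyene and four azoles) were run alongside.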

C. albicans ATCC 64124 [2] = test: MIC, broth dilution, strain B; type: cell-based, Candida albicans; details: Candida albicans
Procedure, shortened: as §1

[3] = tested on: C. albicans ATCC MYA-2876(S); test: MIC, broth dilution, strain C; type: cell-based, Candida albicans; details: Candida albicans
Procedure, shortened: as §1

[4] = tested on: C. albicans ATCC 90819(R); test: MIC, broth dilution, strain D; type: cell-based, Candida albicans; details: Candida albicans
Procedure, shortened: as §1

[5] = tested on: C. albicans ATCC MYA-2310(S); test: MIC, broth dilution, strain E; type: cell-based, Candida albicans; details: Candida albicans
Procedure, shortened: as §1

[6] = tested on: C. albicans ATCC MYA-1237(R); test: MIC, broth dilution, strain F; type: cell-based, Candida albicans; details: Candida albicans
Procedure, shortened: as §1

[7] = tested on: C. albicans ATCC MYA-1003(R); test: MIC, broth dilution, strain G; type: cell-based, Candida albicans; details: Candida albicans
Procedure, shortened: as §1

[8] = tested on: Aspergillus nidulans ATCC 38163; test: MIC, broth dilution, strain L; type: cell-based; details: Aspergillus nidulans
[9] = tested on: Aspergillus terreus ATCC MYA-3633; test: MIC, broth dilution, strain M; type: cell-based; details: Aspergillus terreus
[10] = tested on: Aspergillus strains (K–M); test: MIC against Aspergillus strains; type: cell-based; details: read-out: MIC values against Aspergillus strains
[11] = tested on: Aspergillus flavus ATCC MYA-3631; test: MIC, broth dilution, strain K; type: cell-based; details: Aspergillus flavus
[12] = tested on: Candida albicans ATCC 10231; details: strain A; azoles; previously reported; cited from earlier work
C. albicans ATCC 64124 [13] = details: strain B; azoles; previously reported; cited from earlier work
[14] = tested on: C. albicans ATCC MYA-2876(S); details: strain C; azoles; previously reported; cited from earlier work
[15] = tested on: C. albicans ATCC 90819(R); details: strain D; azoles; previously reported; cited from earlier work
[16] = tested on: C. albicans ATCC MYA-2310(S); details: strain E; azoles; previously reported; cited from earlier work
[17] = tested on: C. albicans ATCC MYA-1237(R); details: strain F; azoles; previously reported; cited from earlier work
[18] = tested on: C. albicans ATCC MYA-1003(R); details: strain G; azoles; previously reported; cited from earlier work
[19] = tested on: Aspergillus nidulans ATCC 38163; details: strain L; previously reported; cited from earlier work
[20] = read-out: MIC (MIC-2) in µM (parentheses)
[21] = read-out: MIC (MIC-0) in µM (parentheses)

| SMILES | MIC ([9]; read-out: MIC (MIC-0)) [µg/mL] | MIC [9, 21] [µM] | MIC ([11]; read-out: MIC (MIC-0)) [µg/mL] | MIC [11, 21] [µM] | MIC (MIC-2) [12] [µg/mL] | MIC (MIC-2) in µM (parentheses) [12] [µM] | MIC (MIC-2) (C. albicans ATCC 64124 [13]) [µg/mL] | MIC (MIC-2) in µM (parentheses) (C. albicans ATCC 64124 [13]) [µM] | MIC (MIC-2) [14] [µg/mL] | MIC (MIC-2) in µM (parentheses) [14] [µM] | MIC (MIC-2) [15] [µg/mL] | MIC (MIC-2) in µM (parentheses) [15] [µM] | MIC (MIC-2) [16] [µg/mL] | MIC (MIC-2) in µM (parentheses) [16] [µM] | MIC (MIC-2) [17] [µg/mL] | MIC (MIC-2) in µM (parentheses) [17] [µM] | MIC (MIC-2) [18] [µg/mL] | MIC (MIC-2) in µM (parentheses) [18] [µM] | MIC (MIC-0) [19] [µg/mL] | MIC (MIC-0) in µM (parentheses) [19] [µM] | further results |
| --- | --- | --- | --- | --- | --- | --- | --- | --- | --- | --- | --- | --- | --- | --- | --- | --- | --- | --- | --- | --- | --- |
| C[C@@H](c1ncncc1F)[C@](O)(Cn1cncn1)c1ccc(F)cc1F [VOR, voriconazole] | 0.12 | 0.34 |  |  |  |  |  |  |  |  |  |  |  |  |  |  |  |  |  |  | MIC ([1]; ATCC10231, read-out: MIC (MIC-2)): 7.8 µg/mL; MIC ([1]; ATCC10231, read-out: MIC (MIC-2) in µM (parentheses)): 22.3 µM; MIC (C. albicans ATCC 64124 [2]; ATCC64124, read-out: MIC (MIC-2)): > 31.2 µg/mL; MIC (C. albicans ATCC 64124 [2]; ATCC64124, read-out: MIC (MIC-2) in µM (parentheses)): > 89.3 µM; MIC ([3]; read-out: MIC (MIC-2)): 0.975 µg/mL; MIC [3, 20]: 2.79 µM; MIC ([4]; ATCC90819, read-out: MIC (MIC-2)): 1.95 µg/mL; MIC ([4]; ATCC90819, read-out: MIC (MIC-2) in µM (parentheses)): 5.58 µM; MIC ([5]; read-out: MIC (MIC-2)): 1.95 µg/mL; MIC [5, 20]: 5.58 µM; MIC ([6]; read-out: MIC (MIC-2)): 0.975 µg/mL; MIC [6, 20]: 2.79 µM; MIC ([7]; read-out: MIC (MIC-2)): 7.8 µg/mL; MIC [7, 20]: 22.3 µM; MIC ([8]; ATCC38163, read-out: MIC (MIC-0)): 0.03 µg/mL; MIC ([8]; ATCC38163, read-out: MIC (MIC-0) in µM (parentheses)): 0.09 µM; MIC [10]: 0.03 to 0.24 µg/mL (≈ 0.0859 to 0.687 µM) |
| CCC(C)n1ncn(-c2ccc(N3CCN(c4ccc(OCC5COC(Cn6cncn6)(c6ccc(Cl)cc6Cl)O5)cc4)CC3)cc2)c1=O (centres unmarked) [ITC, itraconazole] | 0.975 | 1.38 | 0.48 | 0.68 | 0.5 (≈ 0.709 µM) | 0.71 (≈ 0.501 µg/mL) | > 62.5 | > 88.6 | 7.8 (≈ 11.1 µM) | 11.1 (≈ 7.83 µg/mL) | 31.2 (≈ 44.2 µM) | 44.2 (≈ 31.2 µg/mL) | 31.2 (≈ 44.2 µM) | 44.2 (≈ 31.2 µg/mL) | 31.2 (≈ 44.2 µM) | 44.2 (≈ 31.2 µg/mL) | 31.2 (≈ 44.2 µM) | 44.2 (≈ 31.2 µg/mL) | 0.195 (≈ 0.276 µM) | 0.28 (≈ 0.198 µg/mL) |  |
| CC[C@@H]([C@H](C)O)n1ncn(-c2ccc(N3CCN(c4ccc(OC[C@@H]5CO[C@@](Cn6cncn6)(c6ccc(F)cc6F)C5)cc4)CC3)cc2)c1=O [POS, posaconazole] | 0.48 | 0.68 | 0.24 | 0.34 | 0.5 (≈ 0.713 µM) | 0.71 (≈ 0.498 µg/mL) | > 62.5 | > 89.3 | 7.8 (≈ 11.1 µM) | 11.1 (≈ 7.78 µg/mL) | 31.2 (≈ 44.5 µM) | 44.5 (≈ 31.2 µg/mL) | 31.2 (≈ 44.5 µM) | 44.5 (≈ 31.2 µg/mL) | 15.6 (≈ 22.3 µM) | 22.3 (≈ 15.6 µg/mL) | 15.6 (≈ 22.3 µM) | 22.3 (≈ 15.6 µg/mL) | 0.195 (≈ 0.278 µM) | 0.28 (≈ 0.196 µg/mL) |  |
